Test results: ChEMBL document CHEMBL1154567, “New lanostanoids of Ganoderma tsugae” (2000)
Converted amounts (≈) assume the structure as drawn. Numbered stars: 1 amine (or outer) side, 2 acyl side, 3 side chain; on linkers, the order of the positions; unused ones are H or OH. Bridge positions count the residues as written; N and C are the ends. Square brackets hold non-standard residues; d marks the D form. Peptide text beside a SMILES is read from it. I, II: the chains in the order shown. Actinocin(1to9) = Cc1c2oc3c(C)ccc(C(=O)[*:2])c3nc-2c(C(=O)[*:1])c(N)c1=O; NMeV = CN[C@H](C(=O)O)C(C)C; Sar = CNCC(=O)O

Experiments:
Assay type in all cases: functional
[1] = system: T-24; assay: Cytotoxicity against human T24 cells after 6 days by MTT assay; conditions: T-24, 144 h, read-out: ED50 (the source's name)
Method in brief: (§1)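 Human lines (hepatoma PLC/PRF/5, T24, cervical carcinoma HT-3 and SiHa) were kept in DMEM with 10% FBS, 2 mM L-glutamine and penicillin/streptomycin, plus 10 mM HEPES pH 7.3, at 37 °C in CO2. Cells at 1-3 × 10³/100 µL had 6 h to attach, then fresh medium with graded drug concentrations was added for 6 days. Survival was read by 4 h MTT (1 mg/mL in PBS, 10 µL) at 37 °C, with DMSO solubilization.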

[2] = system: SiHa; assay: Cytotoxicity against human SiHa cells after 6 days by MTT assay; conditions: 144 h, read-out: ED50 (the source's name); method in brief: as §1
[3] = Cytotoxicity against human PLC/PRF/5 cells after 6 days by MTT assay; conditions: PLC-PRF-5, 144 h, read-out: ED50 (the source's name); method in brief: as §1
[4] = system: HT-3; assay: Cytotoxicity against human HT3 cells after 6 days by MTT assay; conditions: HT-3, 144 h, read-out: ED50 (the source's name); method in brief: as §1
[5] = system: Ca-Ski; assay: Cytotoxicity against human CaSKi cells after 6 days by MTT assay; conditions: 144 h, read-out: ED50 (the source's name)
Method in brief: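 CaSki (human cervical carcinoma) kept in DMEM with 10% FBS, 2 mM L-glutamine and penicillin/streptomycin. For the assay, 1-3 × 10³ cells/100 µL were seeded and left 6 h to attach. Medium was then replaced with fresh medium holding a range of drug concentrations, plus 10 mM HEPES pH 7.3, at 37 °C in CO₂. After 6 days, MTT (1 mg/mL in PBS) was added for 4 h. Formazan was dissolved in DMSO.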

[6] = Cytotoxicity against mouse 212 cells after 6 days by MTT assay; conditions: 144 h, read-out: ED50 (the source's name)
Method in brief: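 The 212 line is an inducible Ha-ras-transformed NIH/3T3 line. It was grown in alpha MEM with 10% calf serum and antibiotics, plus 10 mM HEPES pH 7.3, at 37 °C in CO2. Cells were seeded at 1-3 × 10³/100 µL and allowed 6 h to attach. Medium was then swapped for fresh medium carrying various drug concentrations for 6 days. MTT (10 µL of 1 mg/mL) was added for 4 h at 37 °C, and formazan was dissolved in DMSO.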

CC(C)=CCC[C@@H](C(=O)O)[C@H]1CC[C@@]2(C)C3=C(CC[C@]12C)[C@@]1(C)CCC(=O)C(C)(C)[C@@H]1CC3
EC50 [1]: 8.2 µg/mL (≈ 18 µM) | EC50 [2]: 5.1 µg/mL (≈ 11.2 µM) | EC50 [3]: 12.1 µg/mL (≈ 26.6 µM) | EC50 [4]: 6.9 µg/mL (≈ 15.2 µM) | EC50 [5]: 7.2 µg/mL (≈ 15.8 µM)

CC(=O)O[C@H]1CC[C@]2(C)C3=C(CC[C@H]2C1(C)C)[C@]1(C)CC[C@H]([C@@H](CCC=C(C)C)C(=O)O)[C@@]1(C)CC3 [ACETYL TRAMETENOLIC ACID]
EC50 [1]: 5.8 µg/mL (≈ 11.6 µM) | EC50 [3]: 9.2 µg/mL (≈ 18.4 µM) | EC50 [5]: 3.9 µg/mL (≈ 7.82 µM)

Cc1c2oc3c(C)ccc(C(=O)N[C@@H]4C(=O)N[C@H](C(C)C)C(=O)N5CCC[C@H]5C(=O)N(C)CC(=O)N(C)[C@@H](C(C)C)C(=O)O[C@@H]4C)c3nc-2c(C(=O)N[C@@H]2C(=O)N[C@H](C(C)C)C(=O)N3CCC[C@H]3C(=O)N(C)CC(=O)N(C)[C@@H](C(C)C)C(=O)O[C@@H]2C)c(N)c1=O [DACTINOMYCIN] (I: T[dV]P[Sar][NMeV] / II: T[dV]P[Sar][NMeV]; ester I:1-I:C, II:1-II:C; linker I:N-II:N via Actinocin(1to9))
EC50 [1]: 0.0015 µg/mL (≈ 0.00119 µM) | EC50 [3]: 0.0014 µg/mL (≈ 0.00112 µM) | EC50 [5]: 0.0019 µg/mL (≈ 0.00151 µM)

CC(C)=CCC[C@@H](C(=O)O)[C@H]1CC[C@@]2(C)C3=C(CC[C@]12C)[C@@]1(C)CC[C@H](O)C(C)(C)[C@@H]1CC3 [TRAMETENOLIC ACID]
EC50 [1]: 4.4 µg/mL (≈ 9.63 µM) | EC50 [2]: 5.5 µg/mL (≈ 12 µM) | EC50 [4]: 3.5 µg/mL (≈ 7.66 µM) | EC50 [5]: 6.2 µg/mL (≈ 13.6 µM)

CC(=O)O[C@@H]1CC[C@]2(C)C3=C(CC[C@H]2C1(C)C)[C@]1(C)CC[C@H]([C@@H](CCC=C(C)C)C(=O)O)[C@@]1(C)CC3 [TSUGARIC ACID A]
EC50 [1]: 3.1 µg/mL (≈ 6.22 µM) | EC50 [3]: 6.8 µg/mL (≈ 13.6 µM)

C=C(C)C(C)CC[C@@H](C(=O)O)[C@H]1[C@H](O)C[C@@]2(C)C3=C(CC[C@]12C)[C@@]1(C)CC[C@H](OC(C)=O)C(C)(C)[C@@H]1CC3 (stereo not given in full) [TSUGARIC ACID B]
EC50 [6]: 10.3 µg/mL (≈ 19.5 µM)

CC(=O)O[C@@H]1CC[C@]2(C)C3=C(CC[C@H]2C1(C)C)[C@]1(C)CC[C@H]([C@@H](CCC=C(C)C)C(=O)O[C@@H]2O[C@H](CO)[C@@H](O)[C@H](O)[C@H]2O)[C@@]1(C)CC3 [TSUGARIOSIDE A]
EC50 [1]: 1.73 µg/mL (≈ 2.62 µM) | EC50 [2]: 8.4 µg/mL (≈ 12.7 µM) | EC50 [4]: 6.8 µg/mL (≈ 10.3 µM)

C=C(C)/C(C)=C\C[C@@H](C(=O)O[C@@H]1OC[C@@H](O)[C@H](O)[C@H]1O)[C@H]1CC[C@@]2(C)C3=C(CC[C@]12C)[C@@]1(C)CC[C@@H](OC(C)=O)C(C)(C)[C@@H]1CC3 [TSUGARIOSIDE C]
EC50 [1]: 8.6 µg/mL (≈ 13.4 µM) | EC50 [2]: 9.5 µg/mL (≈ 14.8 µM) | EC50 [3]: 6.5 µg/mL (≈ 10.1 µM) | EC50 [4]: 7.2 µg/mL (≈ 11.2 µM)
